# Results as given in article PMC5207485 (Bioorganic & medicinal chemistry, 2016).
# pKi: −log10 of the molar value. Where two headings read alike, the source gives them in different places.
# Experiments:
# [1] = rhesus macaque, intravenous dose; cited from earlier work
# [2] = PET scan of [18F]ALS-I-41 in a cynomolgus macaque, IV bolus; type: in vivo, cynomolgus macaque (Macaca fascicularis)
# In short: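 Single male cynomolgus macaque (8.1 kg), Telazol 3 mg/kg IM, then intubated and ventilated on 1–2% isoflurane in oxygen with continuous vital monitoring. 5 mCi of the [18F]tracer given IV, then brain PET for 2 h, co-registered to the animal's MRI. Summed frames at 9–26 min and 90–120 min post-injection were used to assess distribution.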
# [3] = titi monkey models; cited from earlier work
# [4] = PET imaging of [18F]ALS-I-41 in Sprague-Dawley rats; type: in vivo; conditions: rat PET
# In short: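 Female Sprague-Dawley rats (200–330 g), isoflurane induction 4–5% and maintenance 1–2% in oxygen, vitals and temperature monitored. [18F]tracer was given IM at 340–390 μCi in 100 μl above the knee, with scanning from 15 min post-injection, or as a 30 min tail-vein infusion of 250–310 μCi in 10% ethanol/saline by syringe pump. 2 h PET with Co-57 attenuation correction; time-activity curves for whole brain, arm muscle and skull.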
# [5] = target: human OXTR; conditions: displacing [^3H]OT at a concentration of 2 nM; cited from earlier work
# [6] = Plasma concentration of ALS-I-41 after IN or IM administration; type: in vivo, rhesus macaque; conditions: for Time Plasma Max: male rhesus
# [7] = CSF concentration of ALS-I-41 after IN or IM administration; type: in vivo, rhesus macaque; conditions: for Time Max: macaque CSF; for Ave Max in CSF / Time CSF Max: male rhesus
# In short: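 Four male rhesus macaques (5 yr, 9–13 kg) under IM Telazol (4–5 mg/kg) with IV propofol drip (10 mg/kg/hr). Test compound in propylene glycol, given IN by face-mask pediatric nebulizer over 8 min (dose from nebulizer residue) or IM 6.15 mg into the inner thigh. Lumbar CSF was analysed unprocessed by LC-MS/MS in duplicate (C18, 70:30:0.1 water/methanol/formic acid). Detection limit ~1 pg/ml; blood-contaminated samples excluded.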
# [8] = CSF OT levels after IV and IN nasal spray OT, maximum 5 IU/kg; type: in vivo; conditions: macaque, maximum of 5 IU/kg OT, same calculation from data of ref 38
# [9] = IN 24 IU OT, 75 minutes post administration, baseline 20 pg/ml; cited from earlier work
# [10] = macaque, IN nasal spray, maximum of 5 IU/kg OT; cited from earlier work
# [11] = aerosolized IN high dose, ave dose 7690 μg
# [12] = aerosolized IN low dose, ave dose 202 μg
# [13] = rhesus, IN 7.5 mg target dose vs low dose
compound,measurement,setting,value
"Cc1ccccc1N1CCN(S(=O)(=O)CC23CCC(CC2NC(=O)C(N)CCS(C)(=O)=O)C3(C)C)CC1 [L-368,899]",time remaining in the CSF post injection,[1],over 250 minutes
CS(=O)(=O)N1CCC(Oc2ccc(CC(=O)N3CCC(N4C(=O)CCc5ccccc54)CC3)c(OCC[18F])c2)CC1 [[^18F]ALS-I-41],time at which distribution of the tracer throughout the entire brain peaked,"[2]; cynomolgus macaque, 5 mCi IV bolus",15 to 30 min
same,brain uptake versus neck muscle tissue (TAC),"[2]; cynomolgus macaque, 5 mCi IV, 2 hour scan",only a fraction of the dose reaches the brain
same,tracer remaining in the thalamic region at the end of the scan,"[2]; cynomolgus macaque, 2 hour scan",very little remained
same,bone uptake,[2]; monkey model (macaque PET scan),no significant bone uptake detected
same,brain penetration,[3],no significant brain penetration
same,metabolism suggested by rapid uptake in the bone,[4],rapidly metabolized on first pass
CS(=O)(=O)N1CCC(Oc2ccc(CC(=O)N3CCC(N4C(=O)CCc5ccccc54)CC3)c(OCCF)c2)CC1 [ALS-I-41],pKi,[5],7.80
same,Time Plasma Max,"[6]; IM, dose 6150 μg",60 m
same,Time Plasma Max,[6]; [11],15 m
same,Time Plasma Max,[6]; [12],5 m
same,"increase in plasma concentrations, high dose IN in comparison to low dose IN",[6]; [13],150 fold
same,Time Max,[7]; IM 6.15 mg,120 m
same,Time Max,[7]; IN 7.69 mg,60 m
same,time retained within the brain,"[7]; macaque, after IN or IM administration",over 2 hours
same,Ave Max in CSF,"[7]; IM, dose 6150 μg",478 pg/mL
same,Time CSF Max,"[7]; IM, dose 6150 μg",120 m
same,Ave Max in CSF,[7]; [11],97.2 pg/mL
same,Time CSF Max,[7]; [11],60 m
same,Ave Max in CSF,[7]; [12],7.36 pg/mL
same,Time CSF Max,[7]; [12],120 m
same,brain penetration,"[7]; rhesus macaque, via CSF extraction and PET imaging",mild brain penetrant
same,"increase in CSF concentration, high dose IN in comparison to low dose IN",[7]; [13],14 fold
oxytocin [OT],maximum reported CSF OT increase,[8],~22 pM
same,OT levels in human CSF post administration,[9],30 pg/mL
same,change of CSF OT,[10],no significant change
